From ChEMBL document CHEMBL1138564, “Microwave-induced synthesis and anti-microbial activities of 7,10,11,12-tetrahydrobenzo[c]acridin-8(9H)-one derivatives” (2009)
≈ marks a conversion by molar mass, not a printed value. Calls of active or inactive are those of the source. No cut-off for these calls is given here.

Key:
[1] = test system: Pseudomonas aeruginosa; test: Antimicrobial activity against Pseudomonas aeruginosa NCIM 2200 at 1000 ug/disk after 24 hrs by disk diffusion method; format: functional; settings: NCIM 2200, 24 h, read-out: DIZ
Method in brief: (§1)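 Disc diffusion on Mueller–Hinton agar. 100 µl of bacterial suspension at 10⁸ CFU/ml is spread on the plate. Discs carry test compounds at two loadings, dissolved in DMSO; DMSO alone serves as negative control. Ofloxacin disc is the positive reference. Plates are incubated at 37 °C for 24 h, and the inhibition zone diameter is measured.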

[2] = test system: Bacillus subtilis; test: Antimicrobial activity against Bacillus subtilis NCIM 2063 after 24 hrs by serial dilution method; format: functional; settings: NCIM 2063, 24 h
Method in brief: (§2)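 Broth dilution MIC in nutrient broth, run only for organisms found sensitive in disc diffusion. Compounds are two-fold serially diluted in 1 ml sterile broth per tube, spanning 3.9 to 1000. Inoculated tubes are incubated at 37 °C for 24 h.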

[3] = test system: Rhodotorula mucilaginosa; test: Antimicrobial activity against Rhodotorula rubra NCIM 3174 after 72 hrs by serial dilution method; format: functional; settings: NCIM 3174, 72 h
Method in brief: (§3)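 MIC by broth dilution in Sabouraud's dextrose broth, run only on fungi found sensitive in the disc assay. Twofold serial dilutions were made in 1 ml broth per tube, covering 3.9 to 1000. Inoculated tubes were incubated at 27 °C for 72 h.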

[4] = test system: Aspergillus flavus; test: Antimicrobial activity against Aspergillus flavus NCIM 902 after 72 hrs by serial dilution method; format: functional; settings: NCIM 535, 72 h, in the assay text read “NCIM 535” for “NCIM 902”
Method in brief: (§4)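 MIC by broth dilution in Sabouraud's dextrose broth, only for fungi sensitive in disc diffusion. Two-fold serial dilutions of compounds are made in 1 ml broth per tube, range 3.9 to 1000. Inoculated tubes are incubated at 27 °C for 72 h.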

[5] = test system: Bacillus subtilis; test: Antimicrobial activity against Bacillus subtilis NCIM 2063 at 1000 ug/disk after 24 hrs by disk diffusion method; format: functional; settings: NCIM 2063, 24 h, read-out: DIZ; method in brief: as §1
[6] = test system: Trichoderma viride; test: Antimicrobial activity against Trichoderma viride NCIM 1195 at 500 ug/disk after 72 hrs by disk diffusion method; format: functional; settings: NCIM 1195, 72 h, read-out: DIZ
Method in brief: (§5)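 Fungal disc diffusion. 100 µl of suspension at 10⁶ CFU/ml was spread on Sabouraud's dextrose agar. Discs carrying test compound in DMSO were applied, with a DMSO-only disc as negative control. Plates were incubated at 27 °C for 72 h, and the zone of inhibition diameter was measured.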

[7] = test system: Bacillus cereus; test: Antimicrobial activity against Bacillus cereus NCIM 2155 at 1000 ug/disk after 24 hrs by disk diffusion method; format: functional; settings: NCIM 2155, 24 h, read-out: DIZ; method in brief: as §1
[8] = test system: Penicillium chrysogenum; test: Antimicrobial activity against Penicillium chrysogenum NCIM 707 at 500 ug/disk after 72 hrs by disk diffusion method; format: functional
Method in brief: (§6)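 Disc diffusion on Sabouraud's dextrose agar. 100 µl of fungal suspension at 10⁶ CFU/ml is spread on the plate. Discs carry test compounds at two loadings in DMSO; DMSO alone is the negative control. Clotrimazole disc is the positive reference. Plates are incubated at 27 °C for 72 h, and the zone of inhibition diameter is measured.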

[9] = test system: Aliivibrio fischeri; test: Antimicrobial activity against Vibrio fischeri NCIM 2154 at 500 ug/disk after 24 hrs by disk diffusion method; format: functional; settings: NCIM 2154, 24 h, read-out: DIZ
Method in brief: (§7)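 Disc diffusion. 100 µl of bacterial suspension at 10⁸ CFU/ml was spread on Mueller–Hinton agar. Discs loaded with test compound dissolved in DMSO were placed on the lawn, with a DMSO-only disc as negative control. Plates were incubated at 37 °C for 24 h, and the inhibition zone diameter was measured.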

[10] = test system: Aliivibrio fischeri; test: Antimicrobial activity against Vibrio fischeri NCIM 2154 at 1000 ug/disk after 24 hrs by disk diffusion method; format: functional; settings: NCIM 2154, 24 h, read-out: DIZ; method in brief: as §7
[11] = test system: Rhodococcus corynebacterioides; test: Antimicrobial activity against Corynebacterium rubrum NCIM 2252 at 1000 ug/disk after 24 hrs by disk diffusion method; format: functional; settings: Rhodococcoides corynebacterioides, NCIM 2252, 24 h; read-out: DIZ; method in brief: as §1
[12] = test system: Aspergillus flavus; test: Antimicrobial activity against Aspergillus flavus NCIM 902 at 1000 ug/disk after 72 hrs by disk diffusion method; format: functional; settings: NCIM 902, 72 h, read-out: DIZ; method in brief: as §6
[13] = test system: Aspergillus fumigatus; test: Antimicrobial activity against Aspergillus fumigatus NCIM 902 at 500 ug/disk after 72 hrs by disk diffusion method; format: functional; method in brief: as §6
[14] = test system: Rhodococcus corynebacterioides; test: Antimicrobial activity against Corynebacterium rubrum NCIM 2252 at 500 ug/disk after 24 hrs by disk diffusion method; format: functional; settings: Rhodococcoides corynebacterioides, NCIM 2252, 24 h; read-out: DIZ; method in brief: as §1
[15] = test system: Trichoderma viride; test: Antimicrobial activity against Trichoderma viride NCIM 1195 at 1000 ug/disk after 72 hrs by disk diffusion method; format: functional; settings: NCIM 1195, 72 h, read-out: DIZ; method in brief: as §5
[16] = test system: Pseudomonas aeruginosa; test: Antimicrobial activity against Pseudomonas aeruginosa NCIM 2200 at 500 ug/disk after 24 hrs by disk diffusion method; format: functional; settings: NCIM 2200, 24 h, read-out: DIZ; method in brief: as §7
[17] = test system: Rhodotorula mucilaginosa; test: Antimicrobial activity against Rhodotorula rubra NCIM 3174 at 500 ug/disk after 72 hrs by disk diffusion method; format: functional; settings: NCIM 3174, 72 h, read-out: DIZ; method in brief: as §5
[18] = test system: Salmonella typhimurium; test: Antimicrobial activity against Salmonella Typhimurium NCIM 2501 at 500 ug/disk after 24 hrs by disk diffusion method; format: functional, Salmonella enterica subsp. enterica serovar Typhimurium; settings: Salmonella enterica, NCIM 2501, 24 h; read-out: DIZ; method in brief: as §7
[19] = test system: Proteus vulgaris; test: Antimicrobial activity against Proteus vulgaris NCIM 2027 at 1000 ug/disk after 24 hrs by disk diffusion method; format: functional; settings: NCIM 2027, 24 h, read-out: DIZ; method in brief: as §1
[20] = test system: Staphylococcus; test: Antimicrobial activity against Staphylococcus albus NCIM 2178 at 500 ug/disk after 24 hrs by disk diffusion method; format: functional; settings: NCIM 2178, 24 h, read-out: DIZ; method in brief: as §7
[21] = test system: Aspergillus parasiticus; test: Antimicrobial activity against Aspergillus parasiticus NCIM 904 after 72 hrs by serial dilution method; format: functional; settings: NCIM 904, 72 h; method in brief: as §4
[22] = test system: Rhodotorula mucilaginosa; test: Antimicrobial activity against Rhodotorula rubra NCIM 3174 at 1000 ug/disk after 72 hrs by disk diffusion method; format: functional; settings: NCIM 3174, 72 h, read-out: DIZ; method in brief: as §5
[23] = test system: Klebsiella aerogenes; test: Antimicrobial activity against Klebsiella aerogenes NCIM 2239 at 1000 ug/disk after 24 hrs by disk diffusion method; format: functional; settings: NCIM 2239, 24 h, read-out: DIZ; method in brief: as §1
[24] = test system: Escherichia coli; test: Antimicrobial activity against Escherichia coli NCIM 2065 at 500 ug/disk after 24 hrs by disk diffusion method; format: functional; settings: NCIM 2065, 24 h, read-out: DIZ; method in brief: as §1
[25] = test system: Bacillus cereus; test: Antimicrobial activity against Bacillus cereus NCIM 2155 at 500 ug/disk after 24 hrs by disk diffusion method; format: functional; settings: NCIM 2155, 24 h, read-out: DIZ; method in brief: as §1
[26] = test system: Escherichia coli; test: Antimicrobial activity against Escherichia coli NCIM 2065 after 24 hrs by serial dilution method; format: functional; settings: NCIM 2065, 24 h; method in brief: as §2
[27] = test system: Lipomyces lipofer; test: Antimicrobial activity against Lipomyces lipofer NCIM 3252 at 500 ug/disk after 72 hrs by disk diffusion method; format: functional; settings: NCIM 3252, 72 h, read-out: DIZ; method in brief: as §6
[28] = test system: Aspergillus parasiticus; test: Antimicrobial activity against Aspergillus parasiticus NCIM 904 at 1000 ug/disk after 72 hrs by disk diffusion method; format: functional; settings: NCIM 904, 72 h, read-out: DIZ; method in brief: as §6
[29] = test system: Aspergillus fumigatus; test: Antimicrobial activity against Aspergillus fumigatus NCIM 902 at 1000 ug/disk after 72 hrs by disk diffusion method; format: functional; method in brief: as §6
[30] = test system: Klebsiella aerogenes; test: Antimicrobial activity against Klebsiella aerogenes NCIM 2239 at 500 ug/disk after 24 hrs by disk diffusion method; format: functional; settings: NCIM 2239, 24 h, read-out: DIZ; method in brief: as §1
[31] = test system: Trichoderma viride; test: Antimicrobial activity against Trichoderma viride NCIM 1195 after 72 hrs by serial dilution method; format: functional; settings: NCIM 1195, 72 h; method in brief: as §3
[32] = test system: Proteus vulgaris; test: Antimicrobial activity against Proteus vulgaris NCIM 2027 at 500 ug/disk after 24 hrs by disk diffusion method; format: functional; settings: NCIM 2027, 24 h, read-out: DIZ; method in brief: as §1

Row | MIC [2] [µg/mL] | MIC [3] [µg/mL] | MIC [4] [µg/mL] | MIC [21] [µg/mL] | Structure (SMILES) | zone of inhibition at 1000 µg/disc [1] [mm] | zone of inhibition at 1000 µg/disc [5] [mm] | zone of inhibition at 500 µg/disc [6] [mm] | zone of inhibition at 1000 µg/disc [7] [mm] | zone of inhibition at 500 µg/disc [9] [mm] | zone of inhibition at 1000 µg/disc [10] [mm] | zone of inhibition at 1000 µg/disc [11] [mm] | zone of inhibition at 1000 µg/disc [12] [mm] | zone of inhibition at 500 µg/disc [14] [mm] | zone of inhibition at 1000 µg/disc [15] [mm] | zone of inhibition at 500 µg/disc [16] [mm] | zone of inhibition at 500 µg/disc [17] [mm] | zone of inhibition at 500 µg/disc [18] [mm] | zone of inhibition at 1000 µg/disc [19] [mm] | zone of inhibition at 500 µg/disc [20] [mm] | zone of inhibition at 1000 µg/disc [22] [mm] | also measured
1 | 62.5 (≈ 169 µM) | 3.9 (≈ 10.6 µM) | 31.2 (≈ 84.4 µM) | 7.8 (≈ 21.1 µM) | CC1(C)CC(=O)C2=C(C1)Nc1c(ccc3ccccc13)C2c1ccc(O)cc1 (centres undefined) | 9 | 10 | 10 | 11 | 7 | 9 | 10 | 12 | 7 | 12 | 7 | 21 | 9 | 9 | 7 | 23 | diameter of the inhibition zone (DIZ) [8]: inactive; diameter of the inhibition zone (DIZ) [13]: inactive; zone of inhibition at 1000 µg/disc [23]: 12 mm; zone of inhibition at 500 µg/disc [24]: 7 mm; zone of inhibition at 500 µg/disc [25]: 9 mm; MIC [26]: 31.2 µg/mL (≈ 84.4 µM); zone of inhibition at 500 µg/disc [27]: 7 mm; zone of inhibition at 1000 µg/disc [28]: 14 mm; diameter of the inhibition zone (DIZ) [29]: inactive; zone of inhibition at 500 µg/disc [30]: 9 mm; MIC [31]: 31.2 µg/mL (≈ 84.4 µM); zone of inhibition at 500 µg/disc [32]: 7 mm
2 | 31.2 (≈ 78.3 µM) | 7.8 (≈ 19.6 µM) | 15.6 (≈ 39.2 µM) | 3.9 (≈ 9.79 µM) | CC1(C)CC(=O)C2=C(C1)Nc1c(ccc3ccccc13)C2c1cccc([N+](=O)[O-])c1 (centres undefined) | 8 | 11 | 10 | 13 | 7 | 10 | 9 | 13 | 8 | 12 | 7 | 10 | 10 | 9 | 7 | 15 | zone of inhibition at 500 µg/disc ([8]; NCIM 707, 72 h, read-out: DIZ): 8 mm; zone of inhibition at 500 µg/disc ([13]; NCIM 902, 72 h, read-out: DIZ): 8 mm; zone of inhibition at 1000 µg/disc [23]: 11 mm; zone of inhibition at 500 µg/disc [24]: 10 mm; zone of inhibition at 500 µg/disc [25]: 10 mm; MIC [26]: 3.9 µg/mL (≈ 9.79 µM); zone of inhibition at 500 µg/disc [27]: 8 mm; zone of inhibition at 1000 µg/disc [28]: 16 mm; zone of inhibition at 1000 µg/disc ([29]; NCIM 902, 72 h, read-out: DIZ): 10 mm; zone of inhibition at 500 µg/disc [30]: 8 mm; MIC [31]: 31.2 µg/mL (≈ 78.3 µM); zone of inhibition at 500 µg/disc [32]: 7 mm
